# Measurements gathered from unrelated publications.
# Compare with care: the assays were run in different laboratories.
# Target: Phosphatidylinositol 3-kinase C2 domain-containing subunit gamma (PIK3C2G, Homo sapiens, UniProt O75747)
Structure (SMILES),observed,action,technique,tested at,endpoint,value
Cc1ccc(C(=O)Nc2ccc(CN3CCN(C)CC3)c(C(F)(F)F)c2)cc1C#Cc1cnc2cccnn12,cell-free assay,,,23.5 nM,remaining signal,85%
Nc1ncnc2occ(-c3ccc(NC(=O)Nc4cc(C(F)(F)F)ccc4F)cc3)c12,cell-free assay,,,20 µM,remaining signal,93%
CN1CC(Oc2cnc(C#N)cc2-c2ccn3nc(NC(=O)C4CC4)cc3c2)C1,enzyme activity,inhibitor,,1 µM,inhibition,-6%
CO[C@H]1CC[C@H](CNc2ccc(S(=O)(=O)NC(=O)c3ccc(N4CCN(CC5=C(c6ccc(Cl)cc6)CC(C)(C)CC5)CC4)cc3Oc3cnc4[nH]ccc4c3)cc2[N+](=O)[O-])CC1,cell-free assay,,competition with immobilised ligand,1 µM,remaining binding,72%
Cc1cnc(NC2CCOCC2)nc1-n1cnc(C(=O)NC(CN)c2cc(F)cc(Cl)c2)c1 (stereo not shown),enzyme activity,inhibitor,radiometric,1 µM,remaining activity,100%
CN(C)CC#Cc1ccc(OCCCc2sc(N3CCc4cccc(C(=O)Nc5nc6ccccc6s5)c4C3)nc2C(=O)O)c(F)c1,cell-free assay,,competition with immobilised ligand,1 µM,remaining binding,100%
CS(=O)(=O)Nc1cccc(-c2csc(NC(=O)CSc3nc4nccnc4c(=O)n3CCc3ccccc3)n2)c1,enzyme activity,inhibitor,,10 µM,inhibition,16%
Cc1ccc(C(=O)NCc2ccsc2)cc1C#Cc1cn(C(C)C)c2ncnc(N)c12,enzyme activity,inhibitor,,1 µM,activity vs control,86%
Cc1ccc(NC(=O)c2ccc(C)c(C(F)(F)F)c2)cc1C#Cc1nn(C2CCC(O)CC2)c2ncnc(N)c12 (stereo not shown),cell-free assay,,,10 µM,remaining signal,98%
Cc1cc(NC(=O)c2cccc3cc(-c4cccc5[nH]nc(N)c45)ccc23)ccc1F,enzyme activity,inhibitor,,0.1 µM,activity vs control,103%
COc1cc(Cl)c(C(=O)N[C@@H](CN[C@H]2CC[C@@H](N)CC2)Cc2ccc(C#N)cc2)cc1-c1ccc(CN[C@H](C)c2ccc(C)cc2)o1,enzyme activity,inhibitor,,1 µM,remaining activity,96%
C=CC(=O)Nc1cc(Nc2nccc(Nc3cc(Cl)c(F)cc3C(C)(C)O)n2)c(OC)cc1N1CC[C@@H](N(C)C)C1,enzyme activity,inhibitor,,1 µM,inhibition,-3%
O=C(CSc1nc2nccnc2c(=O)n1CCc1ccccc1)Nc1nccs1,enzyme activity,inhibitor,,10 µM,inhibition,76%
